This note sets out measurements from ChEMBL document CHEMBL1649418, “Pyrimidine derivatives as potent and selective A3 adenosine receptor antagonists” (J Med Chem, 2011).

What all share (assay type): cell-based
In experiment [1] the target is T1, Adenosine receptor A2b (Homo sapiens) (UniProt P29275).
T1 sequence (whole entry): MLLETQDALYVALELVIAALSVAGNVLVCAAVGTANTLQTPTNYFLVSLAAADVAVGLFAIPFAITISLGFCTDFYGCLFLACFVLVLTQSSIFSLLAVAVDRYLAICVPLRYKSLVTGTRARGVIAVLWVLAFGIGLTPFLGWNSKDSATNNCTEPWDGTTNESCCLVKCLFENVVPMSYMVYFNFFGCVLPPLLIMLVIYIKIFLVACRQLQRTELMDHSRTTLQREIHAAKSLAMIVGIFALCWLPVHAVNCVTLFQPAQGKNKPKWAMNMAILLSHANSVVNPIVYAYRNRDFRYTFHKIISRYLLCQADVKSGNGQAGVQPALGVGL
Description: Displacement of [3H]DPCPX from human adenosine A2B receptor expressed in HEK293 cells at 0.1 uM by liquid scintillation counting. The method, boiled down:
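HEK-293 membranes (18 μg) were incubated with [3H]DPCPX (35 nM) at 25 °C for 30 min, with six concentrations from 0.1 nM to 1 μM. Nonspecific binding was defined with 400 μM NECA. Filters were washed six times with ice-cold buffer and counted by scintillation. Ki (Cheng–Prusoff) is mean ± SEM, n=3; % displacement at 0.1 μM is n=2.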

In the next experiment the target is Adenosine receptor A2a (Homo sapiens, UniProt P29274). Description: Displacement of [3H][…] from human adenosine A2A receptor expressed in human HeLa cells at 0.1 uM by liquid scintillation counting. In outline: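 Nonspecific binding was defined with 50 μM NECA. Filters were washed four times with ice-cold buffer, then counted by scintillation. Ki (Cheng–Prusoff) is mean ± SEM, n=3; % displacement at 0.1 μM is n=2.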
Chain of Adenosine receptor A2a (P29274 whole entry): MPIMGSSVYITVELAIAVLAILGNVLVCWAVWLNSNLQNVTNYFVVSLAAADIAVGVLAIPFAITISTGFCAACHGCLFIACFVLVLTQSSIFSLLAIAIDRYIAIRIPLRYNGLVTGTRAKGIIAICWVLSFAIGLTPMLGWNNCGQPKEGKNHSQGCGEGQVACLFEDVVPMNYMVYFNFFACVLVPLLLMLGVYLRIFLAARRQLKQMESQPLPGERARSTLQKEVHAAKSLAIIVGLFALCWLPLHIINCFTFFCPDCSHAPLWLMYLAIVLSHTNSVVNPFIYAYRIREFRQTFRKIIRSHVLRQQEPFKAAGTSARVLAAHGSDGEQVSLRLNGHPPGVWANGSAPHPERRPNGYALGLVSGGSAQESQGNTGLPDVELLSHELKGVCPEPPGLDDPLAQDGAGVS
Background: Displacement assays read how much labelled ligand stays bound in the presence of the test substance.

The next experiment concerns the target T2, Adenosine receptor A3 (Homo sapiens, UniProt P0DMS8).
T2 sequence (P0DMS8 whole entry): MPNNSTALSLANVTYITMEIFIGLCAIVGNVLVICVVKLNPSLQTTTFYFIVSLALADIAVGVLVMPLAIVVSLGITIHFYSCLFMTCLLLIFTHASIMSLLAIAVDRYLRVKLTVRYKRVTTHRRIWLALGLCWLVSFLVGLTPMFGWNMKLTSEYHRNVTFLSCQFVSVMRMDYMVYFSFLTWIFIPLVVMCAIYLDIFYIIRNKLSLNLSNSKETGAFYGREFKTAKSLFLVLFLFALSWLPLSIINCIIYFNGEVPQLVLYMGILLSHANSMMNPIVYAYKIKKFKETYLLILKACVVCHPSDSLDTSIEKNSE
Description: Displacement of [3H]NECA from human adenosine A3 receptor expressed in human HeLa cells by liquid scintillation counting. The method, boiled down: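 HeLa membranes (90 μg) carrying hA3AR were incubated with [3H]NECA (30 nM) at 25 °C for 180 min, with six concentrations from 0.1 nM to 1 μM. Nonspecific binding was defined with 100 μM R-PIA. Filters were washed six times and counted by scintillation.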

The target of experiment [2] is T3, Adenosine receptor A1 (Homo sapiens) (UniProt P30542).
T3 sequence (whole entry): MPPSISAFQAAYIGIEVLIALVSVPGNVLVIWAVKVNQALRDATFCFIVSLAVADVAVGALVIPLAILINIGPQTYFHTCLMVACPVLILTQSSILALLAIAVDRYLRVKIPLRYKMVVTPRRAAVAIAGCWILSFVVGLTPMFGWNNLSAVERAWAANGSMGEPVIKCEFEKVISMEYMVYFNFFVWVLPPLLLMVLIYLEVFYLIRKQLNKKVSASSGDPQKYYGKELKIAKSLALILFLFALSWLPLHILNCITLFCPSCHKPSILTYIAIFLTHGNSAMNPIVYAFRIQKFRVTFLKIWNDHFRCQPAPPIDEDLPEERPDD
Description: Displacement of [3H]DPCPX from human adenosine A1 receptor expressed in CHO cells at 0.1 uM by liquid scintillation counting. In outline: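 Transfected CHO cell membranes (15 μg) were incubated with [3H]DPCPX at 25 °C for 60 min, with six test concentrations from 0.1 nM to 1 μM. Nonspecific binding was defined with 10 μM R-PIA. Filters were washed four times with ice-cold buffer before scintillation counting. Ki (Cheng–Prusoff) is mean ± SEM, n=3; % displacement at 0.1 μM is n=2.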

Experiment [3] has as its target T4, Adenosine receptor A3 (Homo sapiens) (UniProt P0DMS8).
T4 sequence (whole entry): T2 sequence (P0DMS8 whole entry)
Description: Displacement of [3H]NECA from human adenosine A3 receptor expressed in human HeLa cells at 0.1 uM by liquid scintillation counting. In outline: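 HeLa membranes (90 μg) carrying hA3AR were incubated with [3H]NECA (30 nM) at 25 °C for 180 min, with six concentrations from 0.1 nM to 1 μM. Nonspecific binding was defined with 100 μM R-PIA. Filters were washed six times and counted by scintillation. Ki (Cheng–Prusoff) is mean ± SEM, n=3; % displacement at 0.1 μM is n=2.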

As a reminder, the inhibition is the relative decrease from the control value, in per cent. Read a high inhibition as a strong effect.

Molecules are shown by their SMILES.

Turning to `COc1ccc(-c2cc(NC(=O)C(C)C)nc(-c3ccc(OC)cc3OC)n2)c(OC)c1`, the inhibition in experiment [1] was determined as 1%; on Adenosine receptor A2a it was 1%; in experiment [2], 18%. For the same compound, the Ki on Adenosine receptor A3 (read-out: Ki) was determined as 15.9 nM.
In the case of `CCC(=O)Nc1cc(-c2ccc(C(C)=O)cc2)nc(-c2ccc(C(C)=O)cc2)n1`, the inhibition came to 2% in experiment [1], 1% on Adenosine receptor A2a and 1% in experiment [2]. Also, the Ki on Adenosine receptor A3 (read-out: Ki) is 43.9 nM.
Consider `CCC(=O)Nc1nc(-c2ccccc2OC)cc(-c2ccccc2OC)n1`, for which the inhibition in experiment [1] turned out to be 2%; on Adenosine receptor A2a, 13%; in experiment [2] it was 21%; in experiment [3], 22%.
Consider `CC(=O)Nc1nc(-c2ccc(F)cc2)cc(-c2ccc(F)cc2)n1`, for which the inhibition in experiment [1] was found to be 1%; at Adenosine receptor A2a, 2%; in experiment [2], 2%; in experiment [3], 8%.
Take `CCC(=O)Nc1nc(-c2ccc(C(F)(F)F)cc2)cc(-c2ccc(C(F)(F)F)cc2)n1`: the inhibition in experiment [1] is 9%; at Adenosine receptor A2a it was 12%; in experiment [2], 2%; in experiment [3], 2%.
Consider `CC(=O)Nc1cc(-c2ccc(Cl)cc2)nc(-c2ccc(Cl)cc2)n1`, for which the inhibition in experiment [1] is 1%; on Adenosine receptor A2a, 10%; in experiment [2] it was 1%. Besides, the Ki at Adenosine receptor A3 (read-out: Ki) is 63.3 nM.
As for `CC(=O)Nc1nc(/C=C/c2ccccc2)cc(/C=C/c2ccccc2)n1`, the inhibition was 1% in experiment [1], 15% at Adenosine receptor A2a, 1% in experiment [2] and 4% in experiment [3].
Regarding `CSc1ccc(-c2cc(NC(C)=O)nc(-c3ccc(SC)cc3)n2)cc1`, the inhibition amounted to 2% in experiment [1], 1% on Adenosine receptor A2a and 1% in experiment [2]. Also, the Ki on Adenosine receptor A3 (read-out: Ki) came out at 71.3 nM.
As for `CCC(=O)Nc1cc(-c2ccc(SC)cc2)nc(-c2ccc(SC)cc2)n1`, the inhibition in experiment [1] was determined as 3%; on Adenosine receptor A2a, 1%; in experiment [2], 1%. Also, the Ki at Adenosine receptor A3 (read-out: Ki) stood at 43.6 nM.
As for `COc1ccc(-c2cc(NC(=O)C(C)C)nc(-c3ccc(OC)cc3)n2)cc1`, the inhibition in experiment [1] came out at 3%; at Adenosine receptor A2a, 1%; in experiment [2], 5%. Also, the Ki on Adenosine receptor A3 (read-out: Ki) amounted to 12.2 nM.
In the same order, the values of `CCC(=O)Nc1nc(/C=C/c2ccccc2)cc(/C=C/c2ccccc2)n1` are 1%, 1%, 1% and 142 nM.
With `COc1ccc(-c2cc(NC(=O)C3CCCCC3)nc(-c3ccc(OC)cc3OC)n2)c(OC)c1`, the inhibition was determined as 4% in experiment [1], 1% at Adenosine receptor A2a and 1% in experiment [2]. Moreover, the Ki on Adenosine receptor A3 (read-out: Ki) was 56.3 nM; at Adenosine receptor A3 (read-out: pKi (converted)) it was 257 nM.
With `CCCC(=O)Nc1cc(-c2ccc(Cl)cc2)nc(-c2ccc(Cl)cc2)n1`, the inhibition in experiment [1] was found to be 1%; at Adenosine receptor A2a, 21%; in experiment [2], 16%. The Ki at Adenosine receptor A3 (read-out: Ki) was 103 nM.
Turning to `CCCC(=O)Nc1cc(-c2ccc(C(C)=O)cc2)nc(-c2ccc(C(C)=O)cc2)n1`, the results for the inhibition (in experiment [1]; at Adenosine receptor A2a; in experiment [2]) were 1%, 1% and 2%, respectively. On Adenosine receptor A3 (read-out: Ki), the Ki stood at 133 nM.
As to `COc1ccccc1-c1cc(NC(C)=O)nc(-c2ccccc2OC)n1`, the inhibition came to 1% in experiment [1], 14% on Adenosine receptor A2a and 1% in experiment [2]. Also, on Adenosine receptor A3 (read-out: Ki), the Ki stood at 24.1 nM.
For the compound `CCC(CC)C(=O)Nc1cc(-c2ccc(OC)cc2OC)nc(-c2ccc(OC)cc2OC)n1`, the figures for the inhibition (in experiment [1]; on Adenosine receptor A2a; in experiment [2]) were 2%, 2% and 1%, respectively. Moreover, the Ki at Adenosine receptor A3 (read-out: Ki) worked out at 52.4 nM.
On to `CCC(=O)Nc1cc(-c2ccc(OC)cc2OC)nc(-c2ccc(OC)cc2OC)n1`, for which the inhibition in experiment [1] is 8%; at Adenosine receptor A2a, 14%; in experiment [2] it was 6%. For the same compound, at Adenosine receptor A3 (read-out: Ki), the Ki came to 11.3 nM.
Turning to `CC(=O)Nc1nc(-c2ccc(C)cc2)cc(-c2ccc(C)cc2)n1`, the inhibition came out at 3% in experiment [1], 6% on Adenosine receptor A2a and 3% in experiment [2]. For the same compound, on Adenosine receptor A3 (read-out: Ki), the Ki came to 47.3 nM.
`CC(=O)Nc1cc(-c2ccc(C(F)(F)F)cc2)nc(-c2ccc(C(F)(F)F)cc2)n1`: the inhibition (in experiment [1]; at Adenosine receptor A2a; in experiment [2]) was 1% throughout. Besides, the Ki on Adenosine receptor A3 (read-out: Ki) worked out at 126 nM.
Turning to `CC(=O)Nc1cc(/C=C/c2ccccc2)nc(/C=C/c2ccccc2)n1`, the values for the inhibition (in experiment [1]; on Adenosine receptor A2a; in experiment [2]) were 1%, 13% and 1%, respectively. Moreover, the Ki on Adenosine receptor A3 (read-out: Ki) was 15.6 nM.
For `CCCC(=O)Nc1cc(-c2ccc(C)cc2)nc(-c2ccc(C)cc2)n1`, the inhibition in experiment [1] came to 3%; at Adenosine receptor A2a it was 2%; in experiment [2], 16%. The Ki at Adenosine receptor A3 (read-out: Ki) is 59 nM.
In the same order, the values of `CC(=O)Nc1cc(-c2ccc(C(C)=O)cc2)nc(-c2ccc(C(C)=O)cc2)n1` are 16%, 13%, 10% and 25.2 nM.
For `COc1ccc(-c2cc(NC(=O)C3CCCCC3)nc(-c3ccc(OC)cc3)n2)cc1`, the inhibition in experiment [1] turned out to be 1%; at Adenosine receptor A2a, 1%; in experiment [2] it was 5%. Besides, at Adenosine receptor A3 (read-out: Ki), the Ki came out at 32.1 nM.
As for `CCC(=O)Nc1cc(/C=C/c2ccccc2)nc(/C=C/c2ccccc2)n1`, the inhibition in experiment [1] turned out to be 2%; on Adenosine receptor A2a, 2%; in experiment [2], 17%. For the same compound, the Ki on Adenosine receptor A3 (read-out: Ki) stood at 46.9 nM.
In the case of `CCC(CC)C(=O)Nc1cc(-c2ccc(OC)cc2)nc(-c2ccc(OC)cc2)n1`, the inhibition came out at 8% in experiment [1], 6% at Adenosine receptor A2a and 3% in experiment [2]. Also, on Adenosine receptor A3 (read-out: Ki), the Ki amounted to 58.1 nM.
As to `CCC(=O)Nc1nc(-c2ccc(C)cc2)cc(-c2ccc(C)cc2)n1`, the values for the inhibition (in experiment [1]; on Adenosine receptor A2a; in experiment [2]) were 3%, 1% and 1%, respectively. At Adenosine receptor A3 (read-out: Ki), the Ki was found to be 157 nM.
As for `CCCC(=O)Nc1cc(-c2ccc(OC)cc2OC)nc(-c2ccc(OC)cc2OC)n1`, the inhibition in experiment [1] was 14%; at Adenosine receptor A2a, 12%; in experiment [2], 18%. The Ki on Adenosine receptor A3 (read-out: Ki) came to 10.2 nM.
In the same order, the values of `CC(=O)Nc1nc(-c2ccc3c(c2)OCO3)cc(-c2ccc3c(c2)OCO3)n1` are 1%, 15%, 1% and 101 nM.
Turning to `COc1ccc(-c2cc(NC(C)=O)nc(-c3ccc(OC)cc3)n2)cc1`, the inhibition in experiment [1] worked out at 4%; at Adenosine receptor A2a, 10%; in experiment [2], 1%.
With `CCC(=O)Nc1nc(-c2ccco2)cc(-c2ccco2)n1`, the inhibition in experiment [1] came to 21%; at Adenosine receptor A2a it was 15%; in experiment [2], 24%. Also, on Adenosine receptor A3 (read-out: Ki), the Ki is 1900 nM.
